Only some compounds are listed: those with a hit (about 2.6% of all), similar ones and a draw of the others.
Myeloid diff MLP: myeloid differentiation induction | ER-HoxA9 myeloid progenitors, lysozyme-GFP differentiation, flow cytometry | hit rate 1% among 360,000 | calls only at 10 µM;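 active = normalized GFP-positive differentiation at or above the plate's own cutoff, the solvent-only control mean plus 3 SD; inconclusive = no clear call, values can overlap the other calls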;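 note: cells exposed to compound for four days before flow analysis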
Rce1 inh: blocks yeast Ras-converting enzyme. Q03530. hit rate 0.27% among 290,000. yeast membranes, quenched prenylated peptide cleavage fluorescence. AID 2563. calls only;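 active = fall in fluorescence gain of 50% or more versus controls, with final raw signal at or below 3038400; inconclusive = same 50% fall but final raw signal above 3038400; inactive = fall in fluorescence gain under 50%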
T cell HTS: T cell immune modulators affecting CD8 T cell-vesicle binding | AID 2052 | hit rate 0.068% among 330,000 | 2C CD8+ T cell-vesicle binding, flow cytometry; stronger effect = lower value | response (vesicle binding), % at 7 µM;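 active = response, share of CD8 T cells binding vesicles, and their 90th percentile fluorescence all below set limits, cut at about 80% in these data, passing the limit was not always enough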;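 note: values below 100% mean blocked vesicle binding to the CD8+ T cells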
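Also added: QL9-peptide-loaded Drosophila micro-vesicles bearing Ld, ICAM-1 and B7-1; Test system: purified 2C TCR transgenic mouse naive CD8+ T cells; Measured by: cytometric PE anti-B7-1 and Alexa647 anti-CD8 signals after 1% paraformaldehyde fixation; Timing: binding step 1.5 h, 37 °C, antibody labelling 20 min, ice.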
SKN-1 block: blocks SKN-1 activity in C. elegans. AID 624304. inhibition, % at 21.8 µM. hit rate 0.49% among 360,000. C. elegans VP596 Pgst-4::GFP/RFP ratio, acrylamide-induced, 24 h;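 active = interference check ratio from 0.5 to 1.5 plus GFP to RFP signal ratio inhibition reaching or exceeding a fixed threshold, cut at about 30% in these data, passing the limit was not always enough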
GRK2 inh: inhibitors of human GRK2 displacing RNA aptamer. P25098. bead flow cytometry, FAM-aptamer displacement from GRK2. inhibition of aptamer binding, % at 10 µM. hit rate 0.59% among 330,000;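 active = inhibition of aptamer binding above 40%, roughly 3 SD of noise, on plates passing a quality check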;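 note: median bead fluorescence of bound FAM aptamer so fluorescent compounds give negative values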
Rin1 Abl inh: human Rin1-Abl interaction inhibition; P00519+Q13671; TR-FRET Rin1/Abl binding, biochemical; inhibition, % at 7.35 µM; hit rate 0.4% among 360,000; AID 588664; in the data active = inhibition above about 5%, passing the limit was not always enough
Of the large screens only hits and unclear results are named; the others gave an inactive call.

O=C(COc1ccc2ccccc2c1Br)N1CCCCC1	GRK2 inh 87
CCC(C)(C)c1ccc(OCCCC[n+]2cccc(C)c2)c(C(C)(C)CC)c1	Myeloid diff MLP inconclusive, Rce1 inh active (no result: T cell HTS, GRK2 inh)
Cc1ccc(CNC(=O)COC(=O)c2ccc(S(=O)(=O)NCc3ccco3)cc2)cc1	none (no result: Rce1 inh)
CCOC(=O)C1=C(CN2CCSCC2)NC(=O)NC1c1cc(C)ccc1C (centres undefined)	none
Clc1ccc2oc(SCc3cccnc3)nc2c1	SKN-1 block 41
NC(=NCCCCCCN=C(N)/N=C(\N)Nc1ccc(Cl)cc1)/N=C(\N)Nc1ccc(Cl)cc1	Myeloid diff MLP inconclusive, Rce1 inh active
COc1ccc(/C(O)=C2/C(=O)C(=O)N(Cc3cccnc3)C2c2ccco2)cc1OC (centres undefined)	T cell HTS 48
COc1cscc1C(=O)O	none
O=C(OC[C@@H]1CCCN2CCCC[C@H]12)c1cc2ccccc2oc1=O	Rce1 inh active
Clc1ccc2oc(-c3cccnc3)nc2c1	SKN-1 block 50
CCOC(=O)c1sc2nc(CC(=O)OC)nc(NCc3ccco3)c2c1C	Myeloid diff MLP active (no result: T cell HTS, GRK2 inh)
O=c1cc(/C=C/c2ccccc2)oc2ccccc12	SKN-1 block 43
CC(=O)Nc1ccc(S(=O)(=O)NCc2ccc3c(c2)cc(C)n3C)cc1	SKN-1 block 50
C[C@@H]1O[C@@H](OC[C@@H]2O[C@H](Oc3c(-c4ccc(O)cc4)oc4cc(O)cc(O)c4c3=O)[C@@H](O)[C@H](O)[C@H]2O)[C@H](O)[C@H](O)[C@H]1O	none (no result: Rce1 inh)
O=C(NCCCc1ccc(F)cc1)C1CCC(=O)N(CC2CCCCC2)C1 (centres undefined)	none (no result: Rce1 inh)
CCCCC[C@@H](C)N1C[C@H](COCc2ccccc2)Oc2cc(N3CC[C@H](O)C3)ccc2S1(=O)=O	none (no result: Rce1 inh, T cell HTS, GRK2 inh, Rin1 Abl inh)
C[C@H](CO)N1C[C@H](C)[C@@H](CN(C)Cc2ccc(Cl)c(Cl)c2)Oc2c(NC(=O)Cc3ccccc3)cccc2C1=O	Myeloid diff MLP active (no result: Rce1 inh)
CN(C)C(=O)COc1ccc2ccc(=O)oc2c1	Rce1 inh active
CCOCCCNC(=O)c1ccc(N2CC3CC(C2)c2cccc(=O)n2C3)c(NC(=O)Nc2cccc(OC)c2)c1 (centres undefined)	none
CCOC(=O)Cc1csc(NC(=O)CCCc2ccccc2)n1	T cell HTS 0.0
COC(=O)Nc1ccc2c(c1)Nc1ccccc1CC2	none (no result: GRK2 inh)
COc1ccc(-c2c[n+]3c4n2CCCCC4=C(c2ccc(Br)cc2)C3)cc1	Rce1 inh active
O=C(CNS(=O)(=O)c1ccc2ccccc2c1)OCc1csc(-c2ccccc2)n1	GRK2 inh 100
CCc1ccc(OCC(=O)N/N=C(\C)c2ccc(O)cc2O)cc1	Myeloid diff MLP active
Cc1cc(/C=C\c2ccc3cc(N(C)C)ccc3[n+]2C)c(C)n1-c1ccccc1	Myeloid diff MLP inconclusive, GRK2 inh 71 (no result: Rce1 inh)
COc1cc(OC)cc(-c2nc(-c3cccs3)no2)c1	none
CCOC(=O)C1=C(O)c2ccccc2C(=O)/C1=C\c1ccc(C)cc1	Myeloid diff MLP active, SKN-1 block 48 (no result: Rce1 inh)
Cc1ccccc1OCC(=O)N(Cc1nnc(-c2ccc(Cl)cc2)o1)C(C)C	none (no result: Rce1 inh)
O=C(CN1C(=O)NC(CCc2ccccc2)C1=O)N1CCCCCC1 (centres undefined)	none (no result: Rce1 inh)
Cc1cnc(C(=O)OCC(=O)c2ccc(F)c(F)c2)cn1	none
CN(CC(=O)NCc1ccco1)C(=O)C1CC(=O)N(c2ccc3c(c2)OCCO3)C1 (centres undefined)	none (no result: Rce1 inh)
O=C(Nc1nnc(-c2ccco2)o1)c1ccc(Cl)s1	none
C(=N\N1CCN(Cc2ccccc2)CC1)/c1ccccc1	none
Cc1nonc1NC(=O)CSc1nc2ccccc2o1	none
CCCc1nc(SCC(=O)N2CCN(c3ccccc3)CC2)c2c(=O)n(C)c(=O)n(C)c2n1	Myeloid diff MLP active
O=C(c1nn2c(C(F)(F)F)cc(-c3cccs3)nc2c1Cl)N1CCCc2ccccc21	Myeloid diff MLP active
COc1ccccc1CNc1nc(NC(C)C)nc2cc(-c3ccccc3)sc12	Myeloid diff MLP active (no result: Rce1 inh, T cell HTS, GRK2 inh)
CCOc1cc(N2CCOCC2)c(OCC)cc1NC(=O)c1ccc(OC(C)C)cc1	none
CS(=O)(=O)N(CC(=O)N1CCCCCC1)c1cccc([N+](=O)[O-])c1	none
Nc1ccc2nc(-c3cccc(-c4nc5ccc(N)cc5[nH]4)n3)[nH]c2c1	Myeloid diff MLP active
CCOC(=O)c1c(C)[nH]c(C)c1S(=O)(=O)NCCc1sccc1C	Myeloid diff MLP active
CCC(=O)c1ccc(OCC(O)Cn2nc(C)c(Br)c2C)cc1 (centres undefined)	none
COc1cc(F)ccc1-c1cc(C(=O)Nc2ccc(NC(C)=O)cc2)[nH]n1	none (no result: Rce1 inh, T cell HTS, GRK2 inh)
COc1ccc(C(C)(C)C)cc1NC(=O)C1CC(=O)N(C2CCCC2)C1 (centres undefined)	none (no result: Rce1 inh)
CCCCN(CCCC)c1nc2ccccc2nc1C(C#N)C(=O)NCCCOC (centres undefined)	none
O=[N+]([O-])c1ccc2nc(N3CCCC3)sc2c1	SKN-1 block 39
CCSC1=C(C#N)C(c2ccc(OC)c(OC)c2)CC(=O)N1 (centres undefined)	none
COCCN1C(=O)c2cc(C(=O)Nc3ccc(OC)c(OC)c3)ccc2C1Nc1ccc(OC)c(OC)c1 (centres undefined)	none
O=C(CSc1ncnc2scc(-c3ccc(Cl)cc3)c12)NCc1ccc2c(c1)OCO2	SKN-1 block 46 (no result: T cell HTS, GRK2 inh)
C[C@H](NC(=O)c1cc2cc(Cl)ccc2n1C)C(=O)N[C@@H](Cc1ccccc1)C(=O)O	none
COc1ccc(CC(=O)NNC(=O)COc2ccc(C)cc2)cc1S(=O)(=O)N1CCOCC1	none
COc1ccc(NC(=O)CSc2nnc3ccc(-c4cccnc4)nn23)cc1OC	none
COC(=O)CSc1nc2cc(C)cc(C)c2cc1C#N	SKN-1 block 37
CN(C)c1ccc(NC(=O)CN2CCN(CC(=O)Nc3ccc(F)cc3)CC2)cc1	none
CCOC(=O)C1CCN(C(=O)c2ccc3c(c2)S(=O)(=O)c2ccccc2C3=O)CC1	SKN-1 block 36
OCCN(Cc1ccccc1)Cc1ccccc1O	none
O=C(NCCc1c[nH]c2ccccc12)c1cc([N+](=O)[O-])cc([N+](=O)[O-])c1	none
O=C(Oc1ccc(OC(=O)c2ccco2)c(S(=O)(=O)c2ccc(Br)cc2)c1)c1ccco1	SKN-1 block 36
CCN1CCN(CC(O)COc2ccc(C)c(C)c2)CC1 (centres undefined)	none
CCn1c(SCC(=O)N/N=C/c2ccc(OC)c(OC)c2)nc2ccccc21	none (no result: T cell HTS)
COc1ccc(C2CC(c3ccccc3)=NN2S(=O)(=O)c2ccc(C)cc2)c(OC)c1 (centres undefined)	SKN-1 block 52
